Lipid droplet: modulators of hepatic lipid droplet formation. AML12 mouse hepatocytes, oleate lipid droplets, BODIPY imaging. inhibition, % at 6.5 µM. hit rate 0.4% among 240,000;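 active = lipid droplet intensity inhibited by at least 50%, with more than 500 cells counted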
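Assay system: AML12 mouse liver cells | Compound dosing: One dose, 6.5 µM compound | Read-out basis: Droplet intensity reduction, % inhibition | Measured by: Fluorescence imaging, 20x objective, two fields per well | Schedule: Overnight treatment with compound plus oleate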
B2AR ag: human beta-2 adrenergic receptor agonism by FAP; P07550; Am2.2-beta2AR cells, FAP receptor internalization, flow cytometry; response, % (test concentration not listed); hit rate 0.43% among 340,000;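 active = response above a set limit, near 3 SD of response in nonfluorescent compounds, cut at about 42% in these data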
Target sequence (P07550 whole entry, looked up): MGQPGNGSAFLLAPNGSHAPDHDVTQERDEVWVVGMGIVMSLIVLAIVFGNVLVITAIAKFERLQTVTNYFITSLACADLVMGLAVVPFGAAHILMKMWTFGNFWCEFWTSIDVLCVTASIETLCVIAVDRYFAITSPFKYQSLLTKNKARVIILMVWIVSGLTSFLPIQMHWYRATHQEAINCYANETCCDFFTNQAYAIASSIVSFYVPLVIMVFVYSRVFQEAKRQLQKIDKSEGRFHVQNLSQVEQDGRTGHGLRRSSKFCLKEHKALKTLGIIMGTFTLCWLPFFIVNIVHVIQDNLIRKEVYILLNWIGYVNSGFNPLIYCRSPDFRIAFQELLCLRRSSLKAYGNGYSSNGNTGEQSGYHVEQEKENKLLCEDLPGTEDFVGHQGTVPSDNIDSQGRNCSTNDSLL
NTR1 agonist: agonists of human neurotensin receptor NTR1 | activation, % at 20 µM | hit rate 0.17% among 330,000 | NTR1-U2OS beta-arrestin-GFP spot imaging, agonist mode | AID 493036;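 active = activation at or above 40% of the spot to cytoplasm intensity ratio, with at least 20 cells analyzed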;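 note: 0% = DMSO without peptide and 100% = 100 nM NTR1 peptide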
Target sequence (P30989 whole entry, looked up): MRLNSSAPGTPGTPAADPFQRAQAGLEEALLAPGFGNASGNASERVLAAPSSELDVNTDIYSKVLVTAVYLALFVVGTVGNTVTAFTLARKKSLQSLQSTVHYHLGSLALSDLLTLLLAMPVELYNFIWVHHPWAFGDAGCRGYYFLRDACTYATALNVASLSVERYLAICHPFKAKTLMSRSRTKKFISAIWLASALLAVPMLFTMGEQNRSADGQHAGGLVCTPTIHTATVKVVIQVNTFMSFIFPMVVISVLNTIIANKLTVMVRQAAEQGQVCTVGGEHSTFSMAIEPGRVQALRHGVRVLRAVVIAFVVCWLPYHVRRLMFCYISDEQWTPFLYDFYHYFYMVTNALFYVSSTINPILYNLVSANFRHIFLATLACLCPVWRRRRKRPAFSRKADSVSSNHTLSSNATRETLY
GRK2 aptamer HTS: human GRK2 inhibition via aptamer displacement; P25098; bead flow cytometry, FAM-aptamer displacement from GRK2; inhibition of aptamer binding, % at 10 µM; hit rate 0.59% among 330,000;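 active = inhibition of aptamer binding above 40%, roughly 3 SD of noise, on plates passing a quality check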;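 note: median bead fluorescence of bound FAM aptamer so fluorescent compounds give negative values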
H9c2 TAG inh: inhibitors of triacylglycerol accumulation | H9c2 cells, Nile Red lipid (TAG) fluorescence; cells loaded with 200 µM oleic acid | inhibition, % at 12.5 µM | hit rate 0.66% among 230,000;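 active = pattern-corrected inhibition of lipid staining of at least 50% with the nuclear-stain viability signal not falling by more than 50%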;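 note: 0% = DMSO wells and 100% = triacsin C control wells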
Arr AP2 block: human beta-arrestin and AP2 interaction inhibition; FITC-arrestin peptide / GST-AP2 beads, flow cytometry; AP2 beta2 appendage carries R879A mutation; inhibition, % at 10 µM; hit rate 0.31% among 340,000; AID 504490;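 active = inhibition above a set limit, near 3 SD of compounds lacking own fluorescence, cut at about 54% in these data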;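 note: plate controls were DMSO wells for no effect and 5 µM unlabelled arrestin peptide for full effect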
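Measured by: flow cytometry, FL1 (488/535 nm); Material: AP2 appendage R879A on GSH beads; Evaluation: percent response; Timing: pre-incubation 12 min, peptide binding 1 h, room temperature; Also added: 50 nM FITC-arrestin peptide; Medium: PBS with 0.05% Tween 20 and 0.1% BSA.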
Arr AP2 CP1: human beta-arrestin and AP2 interaction inhibition, cherry pick | GST-AP2 beads, FITC arrestin peptide binding, flow cytometry; GST-fused beta2-adaptin appendage, R879A mutant | shares compounds with Arr AP2 block | inhibition, % at 10 µM | hit rate 2% among 1,300;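 active = inhibition above a set limit, roughly 3 SD of non-fluorescent compound noise, cut at about 38% in these data; inactive = inhibition at or below that limit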;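 note: loss of bead fluorescence from 50 nM FITC arrestin peptide bound to appendage; 0% = negative control wells and 100% = excess unlabelled arrestin peptide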
GST-FITC bead: GST-GSH bead binding interference, counter-screen; shares compounds with Arr AP2 block; GST-fluorescein binding to GSH beads, fluorescence; inhibition, % at 10 µM; hit rate 2% among 1,300; AID 588338;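 active = inhibition above 50%, about 3 SD of the inhibition seen with non-fluorescent compounds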;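 note: fluorescein maleimide labelled GST captured on 4 micron glutathione beads; higher means more loss of bead fluorescence from quenching or blocked binding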
An asterisk follows results filed as active; nt = not tested or not shown. Most compounds without a hit are left out; they make up all but 2% or so of the library.

SMILES | Lipid droplet | B2AR ag | NTR1 agonist | GRK2 aptamer HTS | H9c2 TAG inh | Arr AP2 block | Arr AP2 CP1 | GST-FITC bead
CCN(C(=O)COC(=O)Cc1c[nH]c2ccccc12)c1c(N)n(Cc2ccccc2)c(=O)[nH]c1=O | nt | 10.5 | -0.8 | 0.0 | -11.2 | 70.7* | -5.4 | -5.6
COc1ccc(C(=O)/C=C2\C(=O)Nc3ccc(Br)cc32)cc1 | nt | 1.9 | nt | nt | -2.4 | -4.6 | nt | nt
COc1ccccc1N(CC(=O)N/N=C/c1ccc(OCC(=O)NCc2ccco2)cc1)S(=O)(=O)c1ccc(C)cc1 | 14.2 | 8.9 | 1.1 | 3.0 | 5.8 | -5.2 | nt | nt
COc1ccc(NC(=O)c2cccc(S(=O)(=O)N3CCOCC3)c2)cc1 | -12.9 | -5.7 | 0.6 | 0.0 | nt | 61.4* | -6.1 | -5.6
CCCOc1ccc(C2C(=O)N(C3CCCCC3)CC(=O)N2CCC)cc1OC (configuration not stated) | nt | -9.0 | 2.0 | 3.0 | nt | -0.8 | nt | nt
COC(=O)CSc1nc(SCc2ccc(C)cc2)nc2c1CCCC2 | -4.9 | -12.2 | 3.9 | 1.0 | 13.1 | 99.4* | -7.2 | 6.3
CCOC(=O)c1c(NC(=O)c2ccc(Br)o2)sc(C)c1CC | nt | 19.0 | 10.0 | 5.0 | -5.9 | 98.3* | -0.5 | -9.7
COc1cccc(C(=O)Nc2ccc(NC(=O)c3ccco3)c(Cl)c2)c1 | -1.6 | -10.1 | 0.7 | 0.0 | 8.4 | 55.7* | 1.2 | -6.0
CCNc1ccc2noc3c2c1C(=O)c1ccccc1-3 | 27.3 | -54.9 | -0.7 | 0.0 | nt | 62.9* | 33.6 | 91.0*
O=C(CC12CC3CC(CC(C3)C1)C2)NC(Cc1ccccc1)C(=O)O (configuration not stated) | 13.1 | -3.1 | 1.1 | 0.0 | -9.4 | 55.0* | -1.2 | 8.9
COc1ccc(C(=O)Nc2cc3c(cc2N2CCOCC2)n(C)c(=O)n3C)cc1OC | 4.2 | 2.4 | 1.1 | 1.0 | nt | 2.0 | -19.6 | -13.0
CN(C)S(=O)(=O)c1ccc(N2CCCC2)c(C(=O)NNC(=O)c2ccccc2)c1 | nt | -5.3 | 0.0 | 0.0 | 0.7 | 63.6* | -0.4 | 4.0
CCOc1cc(NC(=S)NCC2CCCO2)c(OCC)cc1NC(=O)c1ccccc1 (configuration not stated) | 4.6 | -15.0 | 4.6 | 0.0 | nt | 2.7 | nt | nt
CCn1cc(C(=O)Nc2ccc(C)c([N+](=O)[O-])c2)cn1 | -5.3 | -1.9 | 4.0 | 0.0 | nt | 57.1* | -2.0 | -4.5
COc1ccc(NS(=O)(=O)c2cccc(C(=O)NCC3(N4CCOCC4)CCCCC3)c2)cc1 | -28.2 | -4.1 | 0.9 | 3.0 | -13.8 | -9.4 | 9.1 | -5.6
CCOc1ccc(NC(=O)c2ccc(NC(=O)COC(=O)Cc3ccc(OC)cc3)cc2)cc1 | 3.5 | 12.2 | -1.5 | 0.0 | 14.1 | 55.0* | 4.8 | -5.2
O=C(Nc1ccc2oc(=O)ccc2c1)c1ccc(-c2ccc(Cl)cc2)o1 | -27.1 | 36.2 | -1.4 | 0.0 | nt | 10.7 | nt | nt
Cc1ccc(C)c(NC(=O)COC(=O)c2cc3ccccc3oc2=O)c1 | nt | -4.8 | -0.6 | 3.0 | 4.7 | 65.6* | 1.7 | 4.8
CNc1ccc(C(=O)OCC(=O)NCc2ccc3c(c2)OCO3)cc1[N+](=O)[O-] | nt | -5.4 | 1.6 | 0.0 | 12.5 | 95.6* | -3.1 | 1.0
Nc1ccccc1S(=O)(=O)NCCCCc1ccccc1 | nt | -10.3 | 3.5 | 0.0 | nt | 6.4 | nt | nt
O=C(CN1CCc2ccccc2C1)Nc1ccccc1Cl | -7.8 | 0.2 | 0.4 | 0.0 | -7.4 | 38.0 | nt | nt
COc1ccccc1NCCC(=O)OCC(=O)NCc1ccco1 | nt | -0.9 | -0.1 | 0.0 | -1.9 | 75.2* | -9.0 | -3.9
CCOC(=O)N1CCN(C(=O)C(NC(=O)c2ccc(C(C)(C)C)cc2)C(C)C)CC1 (configuration not stated) | nt | -2.6 | -0.4 | 0.0 | 21.4 | 6.7 | nt | nt
COc1ccc(CC2(CO)CCN(Cc3ccc(NC(C)=O)cc3)CC2)cc1 | -2.9 | -1.4 | 0.0 | 0.0 | 2.0 | 56.1* | 6.3 | -0.2
COc1ccc(/C=N\N=C2/SC(CC(=O)O)C(=O)N2c2ccc(O)cc2)cc1 (configuration not stated) | nt | -8.8 | 0.3 | 2.0 | nt | 55.8* | -3.9 | -11.3
SMILES | Lipid droplet | B2AR ag | NTR1 agonist | GRK2 aptamer HTS | H9c2 TAG inh | Arr AP2 block | Arr AP2 CP1 | GST-FITC bead
CCOc1ccc(NC(=O)C2=NN(c3ccccc3)C(=O)CC2)cc1S(=O)(=O)N1CCCCC1 | nt | 1.2 | 3.3 | 2.0 | 4.9 | 24.9 | nt | nt
CC(C)(C)c1ccc(C(=O)NCCN2CCOCC2)cc1 | nt | -0.1 | 0.6 | 3.0 | -1.7 | -1.0 | nt | nt
COc1ccccc1CNC(=O)CN1C(=O)c2ccc([N+](=O)[O-])cc2C1=O | 7.2 | 5.5 | -0.7 | 0.0 | nt | 2.8 | nt | nt
O=C(NC1CCc2ccccc21)c1cc(COc2ccc(F)cc2Cl)on1 (configuration not stated) | 5.1 | 11.2 | 1.7 | 1.0 | 12.5 | -16.4 | nt | nt
COc1ccccc1CCNC(=O)C1CCC(=O)N(Cc2ccccc2OC)C1 (configuration not stated) | -2.0 | 5.6 | 1.1 | 0.0 | 2.5 | 66.3* | 8.7 | -2.9
COC(=O)c1ccc(CN2CCC(Oc3cccc(C(=O)N4CCOCC4)c3)CC2)cc1 | 3.7 | 8.7 | -0.8 | 1.0 | nt | 70.1* | 2.6 | -4.5
O=C(N/N=C/c1ccc(OC(=O)c2ccccc2Cl)cc1)c1ccccn1 | -8.9 | 0.5 | -0.9 | 1.0 | 11.4 | 6.1 | nt | nt
CC1C(c2ccccc2)=[N+]([O-])C2(CCCCC2)N1O (configuration not stated) | nt | -3.5 | -0.8 | 0.0 | 4.2 | 73.6* | -8.6 | -5.6
Cc1ccc(SCC(=O)OCC(=O)NCCNC(=O)COC(=O)CSc2ccc(C)c(C)c2)cc1C | nt | 2.5 | -1.0 | 0.0 | -8.0 | 68.1* | -3.6 | -1.6
CC(Sc1nc(-c2ccccc2)cc(C(F)(F)F)n1)C(=O)NCCN1CCOCC1 (configuration not stated) | nt | -22.9 | 2.0 | 0.0 | nt | -4.2 | nt | nt
Cc1ccc(/C=N/NC(=O)CNC(=O)COc2ccccc2)cc1 | 8.1 | -19.0 | 2.8 | 2.0 | 1.6 | -7.8 | nt | nt
COc1ccc(-c2nnc(SCc3ccccc3F)o2)cc1OC | nt | -3.2 | 2.0 | 0.0 | -10.7 | 84.3* | 22.3 | nt
C=CCn1c(C2CC2)n[nH]c1=S | 17.2 | 3.0 | 0.3 | 0.0 | -9.9 | 33.5 | nt | nt
CC(=O)c1ccc(S(=O)(=O)N(C)CC(=O)NCC2CCCCC2)cc1 | -14.4 | -7.1 | 0.5 | 0.0 | nt | 1.8 | nt | nt
CCCCn1cnc2c(oc3ccccc32)c1=O | 12.0 | -3.2 | -0.2 | 0.0 | nt | 3.5 | nt | nt
COc1ccccc1C(=O)NC(=O)COC(=O)c1nc2nc(C)cc(C)n2n1 | nt | -3.1 | 0.3 | 0.0 | -5.5 | 59.8* | 4.1 | -7.2
CCOc1ccccc1NC(=O)c1cnc(NS(=O)(=O)c2ccccc2)nc1 | 12.1 | 10.7 | -1.1 | 2.0 | nt | 20.5 | nt | nt
CCn1ccnc1CNC(=O)C1CCC(=O)N(Cc2ccccc2F)C1 (configuration not stated) | -6.2 | 5.3 | -0.5 | 3.0 | -3.5 | 54.2* | -9.3 | 2.6
NC1=NCC(O)=C1c1nc2ccccc2[nH]1 | 30.6 | 4.1 | 0.1 | 0.0 | 10.7 | 65.6* | -8.6 | 4.0
